STAT1 inh: inhibitors of IFN-gamma induced STAT1 signaling | NIH 3T3 STAT1-luciferase reporter, luminescence | inhibition, % at 5.5 µM | actives 0.35% (n = 200,000);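 active = inhibition above a set limit, the mean inhibition across all tested compounds plus 3 SD, cut at about 34% in these data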;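 note: 0% = IFN-gamma with DMSO and 100% = IFN-gamma with 300 µM nifuroxazide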
NF-kB expr up: raises NF-kB expression in human neuronal cells. actives 1.6% (n = 190,000). NF-kB reporter expression; active compounds read high. fold change at 12.5 µM; in the data active = fold change above about 3.3
STAT1 act: STAT1 signaling activation; NIH 3T3 STAT1-luciferase reporter, IFN-gamma, luminescence; 100% = IFN-gamma alone, no compound; activation (% of control), % at 5.5 µM; actives 2.6% (n = 200,000); AID 932;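 active = activation above the screen-wide mean activation plus 3 SD, cut at about 130% in these data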;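 note: raw ratio to IFN-gamma control signal so 100% means no change and 0% no light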
APP 5'UTR act: APP 5'UTR luciferase reporter activation. SH-SY5Y APP 5'UTR luciferase reporter, luminescence; zero percent = DMSO vehicle wells. activation, % at 2 µM. actives 1% (n = 190,000);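 active = activation above a set limit, based on mean plus 3 SD of controls, cut at about 140% in these data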
STAT3 blocker: reduces IL-6 driven STAT3 reporter signal; actives 0.89% (n = 190,000); inhibition, % at 5.5 µM; AID 862; U3A cells, IL-6 STAT3-luciferase reporter, luminescence; host cell line lacks STAT1;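 active = inhibition above the mean inhibition across all screened compounds plus 3 SD, cut at about 44% in these data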;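 note: 0% = DMSO only wells and 100% = 100 µM nifuroxazide control wells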
STAT3 act: activators of IL-6 induced STAT3 signaling; AID 871; actives 0.91% (n = 190,000); activation (% of control), % at 5.6 µM; U3A cells, IL-6 STAT3-luciferase reporter, luminescence; 100% = signal with IL-6 EC80 alone;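 active = activation above the screen-wide mean of compound activation plus 3 SD, cut at about 130% in these data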;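 note: 0% = background luminescence of wells with medium and substrate only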
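Test system: human U3A cells carrying STAT3-luciferase construct; control set: IL-6-only wells as 100% reference; timing: compound pre-incubation 1 h before IL-6, then 6 h stimulation at 37 °C; also added: IL-6 stimulus at 33 ng/mL final; evaluation: % activation versus median of IL-6-stimulated wells; detection: reporter luminescence signal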
STAT1 act conf: STAT1 activation, confirmation assay. shares compounds with STAT1 act. NIH 3T3 STAT1-luciferase reporter, IFN-gamma potentiation, luminescence; 100% = IFN-gamma EC80 alone, no compound. activation (% of control), % at 5.7 µM. actives 97% (n = 1,200). AID 1262;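 active = activation above a set limit carried over from the earlier primary STAT1 screen, cut at about 140% in these data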;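 note: simple ratio to median IFN-gamma plus DMSO wells so 0% means no light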
NFkB act: activates NF-kappaB, counter-screen to STAT1 activators. shares compounds with STAT1 act. HEK293T NF-kB luciferase reporter, TNF-alpha stimulated, luminescence; 100% = TNF-alpha with vehicle only. activation (% of control), % at 5.7 µM. actives 43% (n = 1,200). AID 1306;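 active = activation above the mean of solvent-only control wells plus 3 SD, set per campaign, cut at about 130% in these data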;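 note: TNF-alpha given at a submaximal dose yielding about 80% of full reporter signal; values are well signal over median control so 100% means no change and 0% no light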
STAT3 act 2: counter-screen for STAT1 activators: human STAT3 activation. shares compounds with STAT1 act. U3A cells STAT3-luciferase reporter, IL-6, luminescence; cells lack STAT1; 100 = IL-6 alone, no compound effect. activation (% of control), % at 5.7 µM. actives 46% (n = 1,200). AID 1316;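 active = activation above the solvent-only control well mean plus 3 SD, set per plate batch, cut at about 110% in these data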;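 note: 0% = no luminescence and 100% = median IL-6 plus DMSO wells; higher means more STAT3 reporter activation so hits are non-selective activators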
Numbers without * were called inactive; . = no result shown. A selection: hits, their analogues and other compounds. The true share with any hit is near 4.9%.

SMILES	STAT1 inh	NF-kB expr up	STAT1 act	APP 5'UTR act	STAT3 blocker	STAT3 act	STAT1 act conf	NFkB act	STAT3 act 2
Fc1ccccc1N1CCN(c2cnc3ccccc3n2)CC1	-64	6.3*	168*	.	13	89	245*	121	99
Cc1cccc(NC(=O)CN(C)S(=O)(=O)c2ccc(Cl)cc2)n1	-1	1	100	42	2	104	.	.	.
c1ccc(CSCc2cn3ccccc3n2)cc1	-59	5.1*	153*	105	5	97	168*	132	111*
CC(C)c1ccc(NC(=O)N2CCc3ccccc3C2)cc1	-62	3	156*	86	-9	114	148*	131	120*
Cc1ccc(SCC(=O)Nc2ccc(N3CCN(c4ccccc4)CC3)c(F)c2)cc1	-4	1.1	103	6	-1	106	.	.	.
OCCOCCNc1ncnc2c1cnn2-c1ccc(Cl)cc1	-63	4.6*	157*	140*	10	96	225*	133*	116*
CCOc1ccc(/C=N/Nc2ccccn2)cc1OC	-65	1.1	155*	50	-5	108	154*	119	105
c1ccc(CNc2ccc3ccccc3n2)nc1	-56	4.7*	153*	162*	28	81	200*	107	92
Cc1ccsc1/C=N/NC(=O)Nc1ccccc1	-80	4*	172*	147*	14	97	192*	130	98
O=[N+]([O-])c1cccnc1NCCc1ccccc1	-60	2.3	151*	76	0	105	163*	129	117*
NC(=O)c1ccc(NC(=O)COC(=O)C2CC(=O)N(Cc3ccccc3)C2)cc1 (stereo unspecified)	-10	1.1	109	-7	-6	107	.	.	.
C=C(C)C1CC=C(C)/C(=N/NC(=O)COc2ccccc2Cl)C1 (stereo unspecified)	-3	0.75	102	2	3	96	.	.	.
COc1ccc(/C=N/OCC(=O)Nc2nc3ccccc3s2)cc1	-7	1	106	2	-1	104	.	.	.
O=C(Cc1ccc([N+](=O)[O-])cc1)Nc1ccc(Cl)cc1	0	1.2	98	9	-3	104	.	.	.
CCOc1ccc(NC(=O)CNC(=O)c2cccs2)cc1	-1	1.2	101	10	5	104	.	.	.
COc1ccc(CCNC(=O)CSc2nnc3ccc(-c4cccnc4)nn23)cc1	4	1.1	95	-9	13	98	.	.	.
O=C(O)c1ccccc1SCc1cn2ccccc2n1	-2	0.96	102	11	-7	109	.	.	.
COc1ccc(S(=O)(=O)NCc2ccco2)cc1N(C)S(=O)(=O)c1ccccc1	7	.	92	6	10	96	.	.	.
O=C(O)CN1C(=O)/C(=C/c2ccc(SCc3ccccc3)o2)SC1=S	3	0.92	95	16	-6	108	.	.	.
Cc1cc(/C=C2/SC(=S)N(c3ccc([N+](=O)[O-])cc3)C2=O)c(C)n1-c1cccnc1	4	0.43	96	-13	2	102	.	.	.
S=C(NCc1ccco1)NCC(c1ccco1)N1CCCCC1 (stereo unspecified)	-7	1.4	104	15	3	102	.	.	.
N/C(=N\OC(=O)c1ccccc1Cl)c1ccncc1	-67	.	162*	94	15	92	155*	116	99
Cc1nn(-c2ccccc2)c(N)c1N=Nc1ccc(Cl)cc1	-61	4.5*	155*	108	11	93	183*	129	108
COc1ccc(N=C(C)C2=C(O)c3ccccc3C2=O)cc1	-73	5.4*	165*	206*	29	74	209*	103	88
CS(=O)(=O)N(CC(=O)Nc1ccc2c(c1)OCO2)c1ccccc1	1	1.2	98	-6	-3	108	.	.	.
SMILES	STAT1 inh	NF-kB expr up	STAT1 act	APP 5'UTR act	STAT3 blocker	STAT3 act	STAT1 act conf	NFkB act	STAT3 act 2
O=C(/C=C/Nc1ccccc1F)c1ccc(Br)cc1	-92	8.8*	182*	224*	21	81	239*	111	107
CCS(=O)(=O)c1ccc2oc(Nc3cccc(OC)c3)nc2c1	-13	1.1	112	22	0	102	.	.	.
CCn1cc(C(=O)N2CCN(c3ccccc3F)CC2)c(=O)c2ccc(C)nc21	4	0.99	95	6	.	.	.	.	.
Cc1ccc(/C=C2/CCc3c([nH]c4ccccc34)C2=O)cc1	-68	2.5	161*	156*	12	98	188*	141*	114*
C/C(=N\OC(=O)NC1CCCCC1)c1sc(-c2ccccc2)nc1C	-11	1.9	110	38	25	83	.	.	.
Cc1onc(-c2c(F)cccc2Cl)c1C(=O)N1CCOC12CCCCC2	-1	1.1	100	41	-1	104	.	.	.
CC1=C(C(=O)OC(C)C)C(c2cccc([N+](=O)[O-])c2)n2c(cc(=O)[nH]c2=S)N1 (stereo unspecified)	8	1.2	93	22	17	89	.	.	.
N#C/C(=C\c1cccnc1)c1nc2c(s1)CCCC2	-71	4.2*	165*	147*	-4	105	185*	133	102
Cc1cc(C(=O)CN2CCC(C)CC2)c(C)n1-c1ccc(F)cc1	-63	0.74	157*	136*	-7	106	164*	132	118*
S=C(Nc1ccccc1)N1CCn2c1nc1ccccc12	-1	1.1	101	20	19	87	.	.	.
CC(=O)c1cccc(NC(=O)Nc2cccnc2)c1	17	0.88	85	-19	14	89	.	.	.
C=CCn1c(C)cc(C(=O)COC(=O)c2ccc(N)c([N+](=O)[O-])c2)c1C	-64	4.4*	164*	211*	-10	106	243*	132	112*
CCOC(=O)CCCCC(=O)c1[nH]c(=O)[nH]c1CSc1nc(C)cc(C)n1	6	1.2	95	16	3	101	.	.	.
CSc1ccccc1C(=O)N1CCN(c2ncccn2)CC1	10	0.96	92	-6	12	94	.	.	.

Compound activity deposited in PubChem BioAssay by several laboratories.
